From EPA's CvTdb concentration-time database

How the values were obtained:
Rat [1] = assay: concentration in plasma after dosing; conditions: 2 min; dosed: Pyridine; 10 mg/kg; iv; Male; F344
Rat [2] = assay: concentration in plasma after dosing; conditions: dosed: Pyridine, 5 mg/kg, iv, Male, F344
Rat [3] = assay: concentration in plasma after dosing; conditions: 10 min; dosed: Pyridine; 10 mg/kg; oral; Male; F344
Rat [4] = assay: concentration in plasma after dosing; conditions: dosed: 2-Hydroxy-4-methoxybenzophenone, 500 mg/kg, oral, Male, F344
Mouse [5] = assay: concentration in plasma after dosing; conditions: 3 h; dosed: 2-Hydroxy-4-methoxybenzophenone; 250 mg/kg; oral; Female; B6C3F1
Mouse [6] = assay: concentration in plasma after dosing; conditions: 0.25 h; dosed: 2-Hydroxy-4-methoxybenzophenone; 50 mg/kg; iv; Female; B6C3F1
Rat [7] = assay: concentration in plasma after dosing; conditions: 6 h; dosed: 2-Hydroxy-4-methoxybenzophenone; 500 mg/kg; oral; Male; F344
rat [8] = assay: amount in urine after dosing (umol); conditions: inhalation, duration: 4 hr, F344 (Harlan Winkelmann)
Rat [9] = assay: concentration in plasma after dosing; conditions: 12 h; dosed: alpha-Thujone; 50 mg/kg; oral; Male; Harlan Sprague Dawley
Rat [10] = assay: concentration in brain after dosing; conditions: 3 h; dosed: alpha-Thujone; 25 mg/kg; oral; Male; Harlan Sprague Dawley
Rat [11] = assay: concentration in plasma after dosing; conditions: 5 min; dosed: alpha-Thujone; 50 mg/kg; oral; Female; Harlan Sprague Dawley
Rat [12] = assay: concentration in plasma after dosing; conditions: 0.5 h; dosed: alpha-Thujone; 50 mg/kg; oral; Female; Harlan Sprague Dawley
Rat [13] = assay: concentration in brain after dosing; conditions: 1.5 h; dosed: alpha-Thujone; 50 mg/kg; oral; Female; Harlan Sprague Dawley
Rat [14] = assay: concentration in plasma after dosing; conditions: 12 h; dosed: alpha-Thujone; 50 mg/kg; oral; Female; Harlan Sprague Dawley
Rat [15] = assay: concentration in brain after dosing; conditions: 3 h; dosed: alpha-Thujone; 25 mg/kg; oral; Male; Harlan Sprague Dawley; remark: listed apart in the source
Rat [16] = assay: concentration in plasma after dosing; conditions: 2 min; dosed: alpha-Thujone; 25 mg/kg; oral; Male; Harlan Sprague Dawley
Rat [17] = assay: concentration in liver after dosing; conditions: 3 h; dosed: Perfluorohexane-1-sulphonic acid – potassium salt; 16 mg/kg; oral; Female; Harlan Sprague Dawley
Rat [18] = assay: concentration in brain after dosing; conditions: 12 h; dosed: Perfluorohexane-1-sulphonic acid – potassium salt; 16 mg/kg; oral; Female; Harlan Sprague Dawley
Rat [19] = assay: concentration in liver after dosing; conditions: 96 h; dosed: Perfluorohexane-1-sulphonic acid – potassium salt; 16 mg/kg; oral; Female; Harlan Sprague Dawley
Rat [20] = assay: concentration in kidney after dosing; conditions: 12 h; dosed: Perfluorohexane-1-sulphonic acid – potassium salt; 16 mg/kg; oral; Female; F344
Rat [21] = assay: concentration in brain after dosing; conditions: 3 h; dosed: Perfluorohexane-1-sulphonic acid – potassium salt; 16 mg/kg; oral; Female; Harlan Sprague Dawley
Mouse [22] = assay: concentration in plasma after dosing; conditions: 5 min; dosed: 2,4-Dichlorophenoxyacetic acid; 2.0 mg/kg; oral; Male; B6C3F1
human [23] = assay: concentration in blood after dosing; negative times count back from the end of exposure; conditions: dosed: trichloroethylene, 100 ppm, inhalation, duration: 6 hr, female
Procedure, shortened: (§1)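 Points were largely digitised from plot screenshots with WebPlotDigitizer or otherwise copied from tables, and they remain in the units each source reported. They come from published in vivo toxicokinetic studies and two structured collections. Sampling and analytical methods follow each source and were often not reported.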

human [24] = assay: as above; conditions: dosed: trichloroethylene, 100 ppm, inhalation, duration: 6 hr, female; remark: listed apart in the source
Procedure, shortened: as §1

Rat [25] = assay: concentration in plasma after dosing; conditions: dosed: Methyleugenol, 37 mg/kg, iv, Male, F344
Rat [26] = assay: concentration in plasma after dosing; conditions: 20 min; dosed: Methyleugenol; 37 mg/kg; oral; Female; F344/N
Rat [27] = assay: concentration in plasma after dosing; conditions: dosed: Methyleugenol, 37 mg/kg, oral, Female, F344/N
Rat [28] = assay: concentration in plasma after dosing; conditions: 0.25 h; dosed: Primidone; 80 mg/kg; oral; Female; F344
Rat [29] = assay: concentration in plasma after dosing; conditions: 12 h; dosed: Primidone; 130 mg/kg; oral; Female; F344

c1ccncc1 [Pyridine]
Conditions	concentration in plasma [ng/mL]
Rat [1]	10100
Rat [3]	4950

Rat [2]
Conditions	concentration in plasma [ng/mL]
0.05 h	4210
4 h	2060

O=C(c1ccccc1)c1ccc(O)cc1O [2,4-Dihydroxybenzophenone]
Rat [4]
Conditions	concentration in plasma [ng/mL]
0.5 h	162
12 h	148

Conditions	concentration in plasma [ng/mL]
Mouse [5]	133
Mouse [6]	903
Rat [7]	245

CC(C)(O)CO [2-methyl-1,2-propanediol]
rat [8]
Conditions	amount in urine
5.902 h, dosed: ethyl tert-butyl ether, 4.5 ppm	0.0942
5.941 h, dosed: methyl tert-butyl ether, 38.7 ppm	1.91
5.99 h, dosed: ethyl tert-butyl ether, 40.6 ppm	0.962
11.87 h, dosed: ethyl tert-butyl ether, 4.5 ppm	0.122
11.94 h, dosed: methyl tert-butyl ether, 38.7 ppm	1.17
11.96 h, dosed: ethyl tert-butyl ether, 40.6 ppm	0.855
11.97 h, dosed: methyl tert-butyl ether, 4.5 ppm	0.56
17.81 h, dosed: ethyl tert-butyl ether, 4.5 ppm	0.0535
17.95 h, dosed: methyl tert-butyl ether, 38.7 ppm	0.268
18.01 h, dosed: ethyl tert-butyl ether, 40.6 ppm	0.254
18.01 h, dosed: methyl tert-butyl ether, 4.5 ppm	0.155
23.76 h, dosed: ethyl tert-butyl ether, 4.5 ppm	0.0171
23.93 h, dosed: methyl tert-butyl ether, 38.7 ppm	0.126
23.95 h, dosed: methyl tert-butyl ether, 4.5 ppm	0.0371
23.96 h, dosed: ethyl tert-butyl ether, 40.6 ppm	0.0668
29.72 h, dosed: ethyl tert-butyl ether, 4.5 ppm	0.015
29.91 h, dosed: methyl tert-butyl ether, 38.7 ppm	0.0631
29.93 h, dosed: ethyl tert-butyl ether, 40.6 ppm	0.0668
29.96 h, dosed: methyl tert-butyl ether, 4.5 ppm	0.023

CC(C)[C@]12CC(=O)[C@H](C)[C@H]1C2 [alpha-Thujone]
Conditions	concentration in brain [ng/g]	concentration in plasma [ng/mL]
Rat [9]	–	20
Rat [10]	176	–
Rat [11]	–	201
Rat [12]	–	5000
Rat [13]	1360	–
Rat [14]	–	28.6
Rat [15]	130	–
Rat [16]	–	17.8

O=S(=O)([O-])C(F)(F)C(F)(F)C(F)(F)C(F)(F)C(F)(F)C(F)(F)F.[K+] [Perfluorohexane-1-sulphonic acid – potassium salt]
Conditions	concentration in brain [ng/g]	concentration in kidney [ng/g]	concentration in liver [ng/g]
Rat [17]	–	–	57400
Rat [18]	1190	–	–
Rat [19]	–	–	10200
Rat [20]	–	35900	–
Rat [21]	1340	–	–

O=C(O)COc1ccc(Cl)cc1Cl [2,4-Dichlorophenoxyacetic acid]
Conditions	concentration in plasma [ng/mL]
Mouse [22]	4560

OCC(Cl)(Cl)Cl [trichloroethanol]
concentration in blood [ng/mL]
Conditions	0 h	18 h	24 h	42 h	48 h	66 h	72 h	90 h	96 h	160 h
human [23]	7540	3770	7410	2960	6640	2540	6900	3410	6090	–
human [24]	4610	4180	8180	6260	11800	6560	13100	5590	9980	1570

-6 h, during exposure
Conditions	concentration in blood [ng/mL]
human [23]	222
human [24]	212

C=CCc1ccc(OC)c(OC)c1 [Methyleugenol]
concentration in plasma [ng/mL]
Conditions	0.25 h	1.5 h	6 h	10 min
Rat [25]	9380	670	–	–
Rat [27]	–	–	6.14	424

Conditions	concentration in plasma [ng/mL]
Rat [26]	374

CCC1(c2ccccc2)C(=O)NCNC1=O [Primidone]
Conditions	concentration in plasma [ng/mL]
Rat [28]	25300
Rat [29]	3100
